From ChEMBL document CHEMBL1142492 (J Med Chem, 2008)

Columns and labels:
[1] = biological target: Casein kinase II subunit alpha (Homo sapiens) (UniProt P68400); assay: Inhibition of CSNK2A1 at 3 uM
[2] = biological target: Tyrosine-protein kinase Fyn (Homo sapiens) (UniProt P06241); assay: Inhibition of FYN at 3 uM
How it was run: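 Single-concentration kinase panel scoring: each value is the percentage of enzyme activity remaining relative to a DMSO-only control. An activity statistically indistinct from DMSO control was scored "no hit".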

[3] = biological target: Atypical kinase COQ8B, mitochondrial (Homo sapiens) (UniProt Q96D53); assay: Inhibition of ADCK4 at 3 uM
[4] = biological target: RAC-alpha serine/threonine-protein kinase (Homo sapiens, UniProt P31749); assay: Inhibition of AKT1 after 55 mins
[5] = biological target: TRAF2 and NCK-interacting protein kinase (Homo sapiens) (UniProt Q9UKE5); assay: Inhibition of TNIK at 3 uM
[6] = biological target: LIM domain kinase 1 (Homo sapiens) (UniProt P53667); assay: Inhibition of LIMK1 at 3 uM
[7] = biological target: Dual specificity protein kinase CLK1 (Homo sapiens) (UniProt P49759); assay: Inhibition of CLK1 at 3 uM
Rattus norvegicus [8] = organism: Rattus norvegicus; details: 3 uM
[9] = biological target: Bone morphogenetic protein receptor type-2 (Homo sapiens) (UniProt Q13873); assay: Inhibition of BMPR2 at 3 uM
[10] = biological target: Tyrosine-protein kinase Lck (Homo sapiens) (UniProt P06239); assay: Inhibition of LCK at 3 uM
[11] = biological target: Discoidin domain-containing receptor 2 (Homo sapiens) (UniProt Q16832); assay: Inhibition of DDR2 at 3 uM
[12] = biological target: Mitogen-activated protein kinase 13 (Homo sapiens) (UniProt O15264); assay: Inhibition of p38-delta at 3 uM
[13] = test system: Tyrosine-protein kinase ABL1 (Homo sapiens), P00519 [Y253F]; assay: Inhibition of ABL1 Y253F mutant at 3 uM
[14] = biological target: SRSF protein kinase 3 (Homo sapiens) (UniProt Q9UPE1); assay: Inhibition of SRPK3 at 3 uM
[15] = biological target: Serine/threonine-protein kinase PAK 3 (Homo sapiens) (UniProt O75914); assay: Inhibition of PAK3 at 3 uM
[16] = biological target: Serine/threonine-protein kinase ULK1 (Homo sapiens) (UniProt O75385); assay: Inhibition of ULK1 at 3 uM
[17] = biological target: Mitogen-activated protein kinase kinase kinase 10 (Homo sapiens) (UniProt Q02779); assay: Inhibition of MLK2 at 3 uM
[18] = biological target: 3-phosphoinositide-dependent protein kinase 1 (Homo sapiens) (UniProt O15530); assay: Inhibition of PDPK1 at 3 uM
[19] = biological target: Cyclin-dependent kinase 2 (Homo sapiens) (UniProt P24941); assay: Inhibition of CDK2 at 3 uM
[20] = biological target: Estrogen receptor (Homo sapiens) (UniProt P03372); assay: Inhibition of human ERalpha at 3 uM
How it was run: (§1)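 Counter-screen binding/enzyme panel at single 3 μM, n=2; results as percent inhibition. Species per target as listed (rat NMDA, GABAA sites; human receptors, transporters; rabbit ACE).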

[21] = biological target: Serine/threonine-protein kinase N2 (Homo sapiens) (UniProt Q16513); assay: Inhibition of PKN2 at 3 uM
[22] = biological target: Serine/threonine-protein kinase tousled-like 1 (Homo sapiens) (UniProt Q9UKI8); assay: Inhibition of TLK1 at 3 uM
[23] = biological target: cGMP-dependent protein kinase 1 (Homo sapiens) (UniProt Q13976); assay: Inhibition of PRKG1 at 3 uM
[24] = biological target: Activin receptor type-1B (Homo sapiens) (UniProt P36896); assay: Inhibition of ACVR1B at 3 uM
[25] = biological target: B1 bradykinin receptor (Homo sapiens) (UniProt P46663); assay: Inhibition of human bradykinin B1 receptor at 3 uM; how it was run: as §1
[26] = biological target: Serine/threonine-protein kinase Chk1 (Homo sapiens) (UniProt O14757); assay: Inhibition of CHEK1 at 3 uM
[27] = biological target: Muscle, skeletal receptor tyrosine-protein kinase (Homo sapiens) (UniProt O15146); assay: Inhibition of MUSK at 3 uM
[28] = biological target: Delta-type opioid receptor (Homo sapiens) (UniProt P41143); assay: Inhibition of human delta opioid receptor at 3 uM; how it was run: as §1
[29] = biological target: Death-associated protein kinase 2 (Homo sapiens) (UniProt Q9UIK4); assay: Inhibition of DAPK2 at 3 uM
[30] = biological target: Cyclin-dependent kinase 7 (Homo sapiens) (UniProt P50613); assay: Inhibition of CDK7 at 3 uM
[31] = biological target: Myosin-IIIb (Homo sapiens) (UniProt Q8WXR4); assay: Inhibition of MYO3B at 3 uM
[32] = biological target: Neuropeptide Y receptor type 2 (Homo sapiens) (UniProt P49146); assay: Inhibition of human neuropeptide Y Y2 receptor at 3 uM
[33] = biological target: Phosphatidylinositol 4,5-bisphosphate 3-kinase catalytic subunit beta isoform (Homo sapiens) (UniProt P42338); assay: Inhibition of PIK3CB at 3 uM
[34] = test system: Tyrosine-protein kinase ABL1 (Homo sapiens), P00519 [T315I]; assay: Inhibition of ABL1 T315I mutant at 3 uM
[35] = biological target: Homeodomain-interacting protein kinase 1 (Homo sapiens) (UniProt Q86Z02); assay: Inhibition of HIPK1 at 3 uM
[36] = test system: Mast/stem cell growth factor receptor Kit (Homo sapiens), P10721 [V559D,T670I]; assay: Inhibition of KIT V559D,T670I mutant at 3 uM
[37] = biological target: Cyclin-dependent kinase 11B (Homo sapiens) (UniProt P21127); assay: Inhibition of CDC2L1 at 3 uM
[38] = biological target: Serine/threonine-protein kinase Nek1 (Homo sapiens) (UniProt Q96PY6); assay: Inhibition of NEK1 at 3 uM
[39] = biological target: Phosphatidylinositol 4-phosphate 3-kinase C2 domain-containing subunit beta (Homo sapiens) (UniProt O00750); assay: Inhibition of PIK3C2B at 3 uM
[40] = biological target: SRSF protein kinase 1 (Homo sapiens) (UniProt Q96SB4); assay: Inhibition of SRPK1 at 3 uM
[41] = biological target: Glycogen synthase kinase-3 beta (Homo sapiens) (UniProt P49841); assay: Inhibition of GSK3B at 3 uM
[42] = biological target: Serine/threonine-protein kinase 32B (Homo sapiens) (UniProt Q9NY57); assay: Inhibition of YANK2 at 3 uM
Rattus norvegicus [43] = organism: Rattus norvegicus; details: 3 uM; remark: listed apart in the source
[44] = biological target: Beta-1 adrenergic receptor (Homo sapiens) (UniProt P08588); assay: Inhibition of human adrenergic beta-1 receptor at 3 uM; how it was run: as §1
[45] = biological target: Mitogen-activated protein kinase kinase kinase kinase 2 (Homo sapiens) (UniProt Q12851); assay: Inhibition of MAP4K2 at 3 uM
[46] = biological target: STE20-like serine/threonine-protein kinase (Homo sapiens) (UniProt Q9H2G2); assay: Inhibition of SLK at 3 uM

B1 bradykinin receptor (Homo sapiens), sequence (P46663 whole entry): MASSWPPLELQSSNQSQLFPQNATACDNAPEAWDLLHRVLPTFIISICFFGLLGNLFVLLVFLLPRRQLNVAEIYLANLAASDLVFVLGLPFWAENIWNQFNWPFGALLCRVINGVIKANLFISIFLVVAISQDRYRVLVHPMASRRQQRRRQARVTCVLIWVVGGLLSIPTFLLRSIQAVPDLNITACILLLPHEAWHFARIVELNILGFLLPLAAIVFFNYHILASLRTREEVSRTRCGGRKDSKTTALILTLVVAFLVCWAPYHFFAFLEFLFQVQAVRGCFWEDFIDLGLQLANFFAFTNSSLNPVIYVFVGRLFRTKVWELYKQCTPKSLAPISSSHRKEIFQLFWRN
Mast/stem cell growth factor receptor Kit (Homo sapiens), P10721 [V559D,T670I], sequence (P10721 whole entry V559D/T670I): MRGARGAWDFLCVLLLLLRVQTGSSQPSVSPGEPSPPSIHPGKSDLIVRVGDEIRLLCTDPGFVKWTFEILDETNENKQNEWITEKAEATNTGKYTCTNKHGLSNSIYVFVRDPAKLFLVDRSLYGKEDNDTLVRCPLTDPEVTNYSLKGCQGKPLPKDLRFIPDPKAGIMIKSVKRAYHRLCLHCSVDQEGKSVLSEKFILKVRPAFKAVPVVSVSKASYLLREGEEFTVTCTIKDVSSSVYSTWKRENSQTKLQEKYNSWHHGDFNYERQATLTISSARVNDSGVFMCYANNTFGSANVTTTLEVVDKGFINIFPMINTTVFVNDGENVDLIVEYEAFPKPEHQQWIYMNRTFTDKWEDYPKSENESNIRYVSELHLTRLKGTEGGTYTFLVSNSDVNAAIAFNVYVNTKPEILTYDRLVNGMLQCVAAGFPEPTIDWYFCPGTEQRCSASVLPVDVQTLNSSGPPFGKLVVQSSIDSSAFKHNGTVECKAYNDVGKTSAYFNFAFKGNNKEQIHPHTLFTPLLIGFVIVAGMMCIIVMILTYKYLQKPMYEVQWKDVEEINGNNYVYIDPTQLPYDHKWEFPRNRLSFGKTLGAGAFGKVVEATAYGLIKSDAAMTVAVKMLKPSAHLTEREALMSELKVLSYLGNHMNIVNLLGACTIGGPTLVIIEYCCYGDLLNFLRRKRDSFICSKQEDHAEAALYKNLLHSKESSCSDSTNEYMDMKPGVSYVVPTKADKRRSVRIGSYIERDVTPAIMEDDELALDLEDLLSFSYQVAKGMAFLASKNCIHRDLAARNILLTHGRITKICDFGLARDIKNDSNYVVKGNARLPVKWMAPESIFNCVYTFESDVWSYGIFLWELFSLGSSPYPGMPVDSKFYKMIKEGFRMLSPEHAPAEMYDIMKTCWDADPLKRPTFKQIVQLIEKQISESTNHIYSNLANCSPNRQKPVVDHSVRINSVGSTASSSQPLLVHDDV
TRAF2 and NCK-interacting protein kinase (Homo sapiens), sequence (Q9UKE5 whole entry, looked up, the tested form may be a part): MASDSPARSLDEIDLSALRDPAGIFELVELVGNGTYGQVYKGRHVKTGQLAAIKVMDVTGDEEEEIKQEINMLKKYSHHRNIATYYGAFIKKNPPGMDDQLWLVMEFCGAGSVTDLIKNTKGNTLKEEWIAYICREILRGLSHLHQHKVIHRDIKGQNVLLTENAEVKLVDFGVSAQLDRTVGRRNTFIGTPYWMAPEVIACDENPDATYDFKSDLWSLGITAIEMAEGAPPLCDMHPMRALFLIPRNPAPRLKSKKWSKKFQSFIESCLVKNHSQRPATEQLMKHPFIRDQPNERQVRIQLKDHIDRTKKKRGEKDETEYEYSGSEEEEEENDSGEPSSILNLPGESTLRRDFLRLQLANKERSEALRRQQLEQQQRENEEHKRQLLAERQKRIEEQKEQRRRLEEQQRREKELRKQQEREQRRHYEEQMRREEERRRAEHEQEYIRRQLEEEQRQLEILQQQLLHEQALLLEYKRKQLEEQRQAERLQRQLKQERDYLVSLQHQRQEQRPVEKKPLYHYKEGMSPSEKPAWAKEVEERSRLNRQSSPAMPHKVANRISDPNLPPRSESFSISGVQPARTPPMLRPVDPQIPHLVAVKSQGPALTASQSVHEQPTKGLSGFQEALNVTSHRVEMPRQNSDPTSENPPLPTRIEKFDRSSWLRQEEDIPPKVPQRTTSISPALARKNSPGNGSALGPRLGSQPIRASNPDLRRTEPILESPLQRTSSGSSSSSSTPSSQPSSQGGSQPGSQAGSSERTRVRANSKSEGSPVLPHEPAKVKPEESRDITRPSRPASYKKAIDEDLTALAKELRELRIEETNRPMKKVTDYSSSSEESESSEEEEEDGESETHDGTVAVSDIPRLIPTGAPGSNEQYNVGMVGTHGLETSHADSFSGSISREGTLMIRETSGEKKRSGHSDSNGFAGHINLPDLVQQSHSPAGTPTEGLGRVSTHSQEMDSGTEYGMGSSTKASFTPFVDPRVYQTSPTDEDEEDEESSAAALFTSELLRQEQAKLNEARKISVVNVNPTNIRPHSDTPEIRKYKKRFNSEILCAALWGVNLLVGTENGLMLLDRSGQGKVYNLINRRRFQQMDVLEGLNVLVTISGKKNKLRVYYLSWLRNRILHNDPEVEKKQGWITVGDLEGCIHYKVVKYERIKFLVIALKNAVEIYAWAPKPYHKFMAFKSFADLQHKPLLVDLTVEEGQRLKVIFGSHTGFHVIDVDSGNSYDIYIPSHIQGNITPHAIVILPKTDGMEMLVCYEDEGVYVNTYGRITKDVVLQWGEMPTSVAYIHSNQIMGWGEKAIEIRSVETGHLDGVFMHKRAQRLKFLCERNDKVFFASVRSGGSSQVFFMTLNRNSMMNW
Serine/threonine-protein kinase N2 (Homo sapiens), sequence (Q16513 whole entry, looked up): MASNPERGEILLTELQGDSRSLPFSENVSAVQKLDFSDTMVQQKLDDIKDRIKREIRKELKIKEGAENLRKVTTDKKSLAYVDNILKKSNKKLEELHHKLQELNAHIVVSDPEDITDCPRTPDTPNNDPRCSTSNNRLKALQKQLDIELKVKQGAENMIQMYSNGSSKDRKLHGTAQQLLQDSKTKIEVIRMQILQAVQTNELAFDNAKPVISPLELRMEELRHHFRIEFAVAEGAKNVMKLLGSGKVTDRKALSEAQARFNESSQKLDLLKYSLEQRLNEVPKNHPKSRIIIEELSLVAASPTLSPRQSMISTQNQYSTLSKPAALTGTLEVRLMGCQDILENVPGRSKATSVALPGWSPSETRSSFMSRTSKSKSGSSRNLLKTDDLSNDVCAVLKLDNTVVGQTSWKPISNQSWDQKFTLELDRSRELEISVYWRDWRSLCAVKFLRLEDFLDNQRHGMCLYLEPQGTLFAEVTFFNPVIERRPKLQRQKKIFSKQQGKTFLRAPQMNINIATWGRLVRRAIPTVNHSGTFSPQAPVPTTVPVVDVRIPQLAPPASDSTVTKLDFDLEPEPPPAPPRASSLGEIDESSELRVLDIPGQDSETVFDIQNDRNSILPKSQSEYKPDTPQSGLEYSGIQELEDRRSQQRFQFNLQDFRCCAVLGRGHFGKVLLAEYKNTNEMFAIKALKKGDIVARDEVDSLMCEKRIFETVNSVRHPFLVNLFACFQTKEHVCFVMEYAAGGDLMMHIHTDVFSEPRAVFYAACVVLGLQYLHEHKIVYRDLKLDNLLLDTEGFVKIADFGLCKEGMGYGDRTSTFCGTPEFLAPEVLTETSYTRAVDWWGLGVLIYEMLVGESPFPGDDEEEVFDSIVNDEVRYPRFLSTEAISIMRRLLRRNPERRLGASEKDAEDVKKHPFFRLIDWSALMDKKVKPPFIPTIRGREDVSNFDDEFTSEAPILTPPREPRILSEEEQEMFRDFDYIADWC
Muscle, skeletal receptor tyrosine-protein kinase (Homo sapiens), sequence (O15146 whole entry): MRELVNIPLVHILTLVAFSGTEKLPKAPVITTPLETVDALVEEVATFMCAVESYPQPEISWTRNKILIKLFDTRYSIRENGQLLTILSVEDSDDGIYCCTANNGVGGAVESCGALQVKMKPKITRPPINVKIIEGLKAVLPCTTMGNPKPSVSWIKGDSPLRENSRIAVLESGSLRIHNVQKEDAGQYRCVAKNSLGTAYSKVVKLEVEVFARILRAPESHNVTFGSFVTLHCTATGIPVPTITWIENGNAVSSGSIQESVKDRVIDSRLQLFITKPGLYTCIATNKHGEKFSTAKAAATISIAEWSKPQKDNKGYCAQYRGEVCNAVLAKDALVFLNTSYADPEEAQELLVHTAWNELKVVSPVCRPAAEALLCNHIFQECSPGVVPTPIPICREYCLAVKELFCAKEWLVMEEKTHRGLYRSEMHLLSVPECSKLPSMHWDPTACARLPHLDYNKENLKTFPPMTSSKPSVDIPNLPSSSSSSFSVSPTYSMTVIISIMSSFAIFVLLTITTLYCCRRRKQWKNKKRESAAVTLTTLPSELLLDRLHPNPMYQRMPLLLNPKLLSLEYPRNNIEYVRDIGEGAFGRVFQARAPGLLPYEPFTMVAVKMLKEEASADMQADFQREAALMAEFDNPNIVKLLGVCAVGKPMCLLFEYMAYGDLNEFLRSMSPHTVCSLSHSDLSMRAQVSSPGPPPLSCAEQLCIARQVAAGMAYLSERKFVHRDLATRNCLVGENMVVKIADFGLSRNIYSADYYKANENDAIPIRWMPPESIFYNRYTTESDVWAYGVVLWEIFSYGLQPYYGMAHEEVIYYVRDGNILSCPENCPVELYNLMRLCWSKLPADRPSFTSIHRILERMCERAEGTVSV
Mitogen-activated protein kinase 13 (Homo sapiens), sequence (O15264 whole entry): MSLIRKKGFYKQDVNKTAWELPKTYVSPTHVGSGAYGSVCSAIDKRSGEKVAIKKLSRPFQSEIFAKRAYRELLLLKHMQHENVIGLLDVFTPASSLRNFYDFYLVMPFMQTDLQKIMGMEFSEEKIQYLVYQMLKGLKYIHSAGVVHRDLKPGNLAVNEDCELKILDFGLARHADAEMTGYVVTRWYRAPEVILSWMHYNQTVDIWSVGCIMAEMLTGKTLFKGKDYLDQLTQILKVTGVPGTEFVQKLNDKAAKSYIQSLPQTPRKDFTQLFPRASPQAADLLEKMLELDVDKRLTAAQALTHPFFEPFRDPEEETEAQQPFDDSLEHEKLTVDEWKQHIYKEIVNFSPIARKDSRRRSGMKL

CN(C)CCOc1cc(-c2cn[nH]c2)ccc1NC(=O)C1COc2ccccc2O1 (stereo unspecified) [SR-3677]
7.49 µM: IC50 [4]
94.9%: inhibition [7]
< 10%: inhibition [1] | inhibition [2] | inhibition [3] | inhibition [5] | inhibition [6] | inhibition [9] | inhibition [10] | inhibition [11] | inhibition [12] | inhibition [13] | inhibition [14] | inhibition [15] | inhibition [16] | inhibition [17] | inhibition [18] | inhibition [19] | inhibition [21] | inhibition [22] | inhibition [23] | inhibition [24] | inhibition [26] | inhibition [27] | inhibition [29] | inhibition [30] | inhibition [31] | inhibition [33] | inhibition [34] | inhibition [35] | inhibition [36] | inhibition [37] | inhibition [38] | inhibition [39] | inhibition [40] | inhibition [41] | inhibition [42] | inhibition [45] | inhibition [46]
-2%: inhibition [20]
-3%: inhibition [25]
43%: inhibition [44]
14%: inhibition (Rattus norvegicus [8])
-9%: inhibition [28]
-4%: inhibition (Rattus norvegicus [43])
0%: inhibition [32]
